Laboratory results published in paper PMC5460915 (Molecular pharmaceutics, 2015).

What was measured:
[1] = tested on: NTR1-expressing HT-29 tumor; test: Immunohistochemistry and fluorescence microscopy of HT-29 tumor sections; assay type: in vivo, mice bearing human HT-29 xenograft
In short: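 Dye-conjugated test compound given i.v. to HT-29 xenograft mice, with or without a blocking dose of NT peptide. Tumors taken 4 h p.i., […], cut at 6 μm (cryostat, −25 °C) and fixed in ice-cold acetone for 15 min. Peroxidase quenched with 3% H2O2 in methanol, then blocked with 10% horse serum for 1 h at RT. Anti-CD31 with labelled secondary (1:200), DAPI 2 μg/mL for 20 min at 37 °C. Confocal imaging, 40× objective.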

[2] = biological target: NTR1 (NTR1-positive HT-29 cells) (Homo sapiens, UniProt P30989); test: In vitro competitive cell binding assay against 125I-NT; details: as supported by the similar IC50 values
NTR1 (NTR1-positive HT-29 cells), sequence (P30989 whole entry): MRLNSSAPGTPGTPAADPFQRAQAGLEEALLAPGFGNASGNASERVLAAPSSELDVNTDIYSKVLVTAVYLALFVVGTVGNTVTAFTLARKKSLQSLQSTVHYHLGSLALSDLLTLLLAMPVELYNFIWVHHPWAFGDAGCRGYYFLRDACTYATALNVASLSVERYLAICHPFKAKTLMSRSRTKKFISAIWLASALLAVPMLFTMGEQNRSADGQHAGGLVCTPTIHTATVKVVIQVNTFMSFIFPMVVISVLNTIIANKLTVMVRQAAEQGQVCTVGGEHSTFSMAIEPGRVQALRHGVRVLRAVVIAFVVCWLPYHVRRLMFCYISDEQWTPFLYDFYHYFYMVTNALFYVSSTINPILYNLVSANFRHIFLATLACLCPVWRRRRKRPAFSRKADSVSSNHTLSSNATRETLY

[3] = Biodistribution in nude mice bearing HT-29 tumor; assay type: in vivo, nude mice bearing HT-29 xenograft; details: for tissue uptake at 4 h: male, athymic nude BALB/c nu/nu, mouse, total radioactivity
In short: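 HT-29 cells (McCoy's 5A, 10% FBS, 37 °C, 5% CO2; trypsin-EDTA at 80% confluence) at 1 × 10^6 per 0.1 mL s.c. in the shoulder of 4–6-wk male BALB/c nu/nu mice, used at ≥3 mm tumor diameter. 3.7 MBq 64Cu-labelled test compound (HPLC-purified, in PBS) given. Mice killed under inhalation anesthesia 4 h p.i.; tissues weighed and gamma-counted. Group mean %ID/g ± SD.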

[4] = tested on: NTR1-positive HT-29 tumor; test: Ex vivo near-infrared fluorescence imaging of tumors and organs; assay type: in vivo, mice bearing human HT-29 xenograft
[5] = tested on: NTR1-positive HT-29 tumor; test: In vivo near-infrared fluorescence imaging; set-up: species or system mice bearing human HT-29 xenograft; details: 1.5 nmol i.v., 1 and 4 h p.i., Cy5.5 filter set
[6] = In vitro stability in PBS; assay type: physicochemical; details: PBS (1×), 37 MBq/mL, radio-HPLC
In short: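 64Cu-labelled test compound HPLC-purified, solvent evaporated and taken up in 1× PBS at 37 MBq/mL. Radiochemical purity by radio-HPLC at 30 min, 2 h and 6 h of incubation.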

[7] = tested on: NTR1-positive HT-29 tumor; test: Small animal PET imaging in HT-29 xenograft mice; assay type: in vivo, human HT-29 xenograft in male athymic mice (BALB/c nu/nu)
In short: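 Xenografts were HT-29 cells, 1 × 10^6 per 0.1 mL s.c. in the shoulder, tumors ≥3 mm. Radioligand labelled with 64CuCl2 in NH4OAc pH 5.5 at 37 °C for 60 min, HPLC-purified, in PBS (about 10.2 GBq/μmol). About 3.7 MBq via tail vein, n = 3/group; blocking group co-given 100 μg unlabelled NT. PET at 1 and 4 h p.i. ROI counts/g/min (1 g/mL density assumed) divided by injected dose gave %ID/g.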

| SMILES | fluorescent signal in tumors of blocking animals (in words) ([1]; 4 h p.i., with blocking dose of NT peptide vs without) | specific binding in HT-29 tumor (in words) ([1]; FL microscope, coinjected Cys-NT peptide) | binding affinity compared between DOTA-NT-Cy5.5 and NT (in words) [2] | tumor-to-muscle ratio ([3]; 4 h p.i., based on biodistribution, HT-29 xenograft, mean ± SD) | tumor uptake relative to liver, PET and biodistribution (in words) ([3]; HT-29 tumor vs liver, PET imaging and biodistribution) | muscle, lung, and heart uptake (in words) ([3]; biodistribution, 4 h p.i., 3.7 MBq) | tissue uptake at 4 h ([3]; kidney, 3.7 MBq) [%ID/g] | tissue uptake at 4 h ([3]; liver, 3.7 MBq) [%ID/g] | tumor uptake relative to liver, optical imaging (in words) ([4]; HT-29 tumor vs liver, optical imaging) | tumor to muscle contrast (in words) ([4]; PET and ex vivo fluorescence, 4 h p.i.) | organs with high probe uptake (in words) ([4]; ex vivo fluorescence, 1.5 nmol i.v., 4 h p.i.) | tumor fluorescence signal in vivo (in words) [5] | radiochemical purity ([6]; 30 min after incubation) | radiochemical purity ([6]; 2 h after incubation) [%] | radiochemical purity ([6]; 6 h after incubation) [%] | tumor uptake ([7]; PET ROI, HT-29 xenograft, 1 h p.i., ~3.7 MBq tail vein, n = 3/group, mean ± SD) [%ID/g] | inhibition of tumor uptake by nonradioactive Cys-NT (in words) ([7]; blocking experiment, P < 0.05, all time points (Figures 3 and 5: PET and fluorescence)) | uptake in normal organs, blocked vs unblocked (in words) ([7]; liver, kidneys, muscle, with vs without 100 μg unlabeled NT) |
| --- | --- | --- | --- | --- | --- | --- | --- | --- | --- | --- | --- | --- | --- | --- | --- | --- | --- | --- |
| CC[C@H](C)[C@H](NC(=O)[C@H](Cc1ccc(O)cc1)NC(=O)[C@@H]1CCCN1C(=O)[C@H](CCCNC(=N)N)NC(=O)[C@H](CCCNC(=N)N)NC(=O)[C@@H]1CCCN1C(=O)[C@H](CCCCN)NC(=O)[C@H](CSC1CC(=O)N(CCNC(=O)CCCCC[N+]2=C(C=CC=CC=C3N(CC)c4ccc5c(S(=O)(=O)O)cc(S(=O)(=O)[O-])cc5c4C3(C)C)C(C)(C)c3c2ccc2c(S(=O)(=O)O)cc(S(=O)(=O)O)cc32)C1=O)NC(=O)CN1CCN(CC(=O)O)CCN(CC(=O)O)CCN(CC(=O)O)CC1)C(=O)N[C@@H](CC(C)C)C(=O)O (stereo partly drawn) [DOTA-NT-Cy5.5] | very weak fluorescent signals | tumor localization was clearly inhibited by coinjected Cys-NT peptide | not significantly different | – | – | – | – | – | – | – | – | – | – | – | – | – | – | – |
| CC[C@H](C)[C@H](NC(=O)[C@H](Cc1ccc(O)cc1)NC(=O)[C@@H]1CCCN1C(=O)[C@H](CCCNC(=N)N)NC(=O)[C@H](CCCNC(=N)N)NC(=O)[C@@H]1CCCN1C(=O)[C@H](CCCCN)NC(=O)[C@H](CSC1CC(=O)N(CCNC(=O)CCCCC[N+]2=C(C=CC=CC=C3N(CC)c4ccc5c(S(=O)(=O)O)cc(S(=O)(=O)[O-])cc5c4C3(C)C)C(C)(C)c3c2ccc2c(S(=O)(=O)O)cc(S(=O)(=O)O)cc32)C1=O)NC(=O)CN1CCN(CC(=O)O)CCN(CC(=O)O)CCN(CC(=O)O)CC1)C(=O)N[C@@H](CC(C)C)C(=O)O (stereo partly drawn) [^64Cu-DOTA-NT-Cy5.5, metal not drawn] | – | – | – | 17.44 ± 3.25 | HT-29 tumor has lower uptake than liver | The muscle, lung, and heart had relatively low uptake | 14.2 ± 1.33 | 4.63 ± 0.74 | higher tumor uptake than liver | both PET and fluorescence gave good tumor to muscle contrast | The tumor, liver, and kidneys are three motifs that showed high probe uptake | the HT-29 tumor lit up at all the time points examined | greater than 98.9% | > 96.9 | > 90.8 | 1.91 ± 0.22 | nonradioactive Cys-NT peptide significantly (P < 0.05) inhibited the tumor uptake | no significant difference in most of the normal organs |
